According to ChEMBL document CHEMBL2390899, “Synthesis of new 18F-radiolabeled silicon-based nitroimidazole compounds” (Bioorg Med Chem, 2013):

Tests used:
[1] = Half life of the compound; type: physicochemical
[2] = Half life of the compound in saline at pH 5.5 by radio-HPLC and radio-TLC analysis; type: physicochemical
How it was run: (§1)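 Aqueous saline (pH 5.5) samples of the 18F compound were analysed by radio-HPLC and radio-TLC at 5, 15, 30, 60 and 120 min to follow hydrolysis of the Si–F bond. Hydrolysis was followed up to 180 min. Half-life was taken from the decay of intact tracer.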

[3] = Lipophilicity, log D of the compound at pH 4; type: physicochemical; details: buffer
[4] = Half life human plasma by radio-HPLC and radio-TLC analysis; type: ADME, cell-free
How it was run: (§2)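 The 18F-labelled compound was incubated in human plasma at 37 °C and monitored by radio-HPLC and radio-TLC for at least 120 min. The intact fraction and the half-life were obtained from this time course.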

Heart = assay: Biodistribution in Wistar rat heart at 10 MBq after 90 mins by PET analysis; type: ADME, organism-based; details: in vivo, 1.5 h
Rattus norvegicus [5] = species: Rattus norvegicus; assay: Biodistribution in Wistar rat femur bone at 10 MBq after 90 mins by PET analysis; type: ADME, organism-based, Bone element; details: in vivo, 1.5 h
[6] = Chemical stability of the compound in saline after 180 mins at pH 5.5 by radio-HPLC and radio-TLC analysis; type: physicochemical; details: buffer, pH 5.5, 3 h; how it was run: as §1
[7] = Chemical stability of the compound in saline after 2 hrs at pH 5.5 by radio-HPLC and radio-TLC analysis; type: physicochemical; details: read-out: Stability; how it was run: as §1
Intestine = assay: Biodistribution in Wistar rat intestine at 10 MBq after 90 mins by PET analysis; type: ADME, organism-based; details: in vivo, 1.5 h
Liver = assay: Biodistribution in Wistar rat liver at 10 MBq after 90 mins by PET analysis; type: ADME, organism-based; details: in vivo, 1.5 h
[8] = Metabolic stability in human plasma assessed as compound remaining after 2 hrs by radio-HPLC and radio-TLC analysis; type: ADME, cell-free; details: read-out: Stability; how it was run: as §2
[9] = Lipophilicity, log D of the compound at pH 7.4; type: physicochemical; details: buffer
[10] = Drug degradation in water at pH 7.4 by radio-HPLC and radio-TLC analysis; type: physicochemical; details: read-out: Drug degradation
How it was run: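 Decomposition of the 18F compound in water at pH 7.4 was followed by radio-HPLC and radio-TLC, read after 120 min.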

Muscle tissue = assay: Biodistribution in Wistar rat muscle at 10 MBq after 90 mins by PET analysis; type: ADME, organism-based; details: in vivo, 1.5 h
Rattus norvegicus [11] = species: Rattus norvegicus; assay: Biodistribution in Wistar rat bladder at 10 MBq after 90 mins by PET analysis; type: ADME, organism-based, Urinary bladder/Urine; details: in vivo, 1.5 h
[12] = Octanol-water partition coefficient, log P of the compound; type: physicochemical
How it was run: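 LogP was calculated as clogP with ChemDraw 11.0.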

For `O=[N+]([O-])c1nccn1CCC[Si]([18F])(c1cccc2ccccc12)c1cccc2ccccc12`, the half-life [1] was 2.17 h.

In the case of `O=C(Cn1ccnc1[N+](=O)[O-])NCCC[Si]([18F])(c1cccc2ccccc12)c1cccc2ccccc12`, the half-life [2] is reported as 1 h, the logD [3] is reported as 0.12 and the half-life [4] is reported as less than 5 min.

`O=[N+]([O-])c1nccn1CCOCCOCc1cn(CCC[Si]([18F])(c2cccc3ccccc23)c2cccc3ccccc23)nn1` gave a half-life [2] of 1 h and a half-life [4] of less than 5 min.

For `CC(C)(C)[Si]([18F])(c1cccc(C(=O)NCCn2ccnc2[N+](=O)[O-])c1)C(C)(C)C`, the SUV (Heart) was 0.5%, the SUV (Rattus norvegicus [5]) was 2.8% and the Stability [6] was “Stable”. For the same compound, the remaining at 2 h [7] was 100%, the SUV (Intestine) was 6.5% and the SUV (Liver) was 7.3%. It also gave a remaining at 2 h [8] of 85%, a logD [9] of 2.12 and a degraded [10] of less than 10%. The SUV (Muscle tissue) was 0.3% and the SUV (Rattus norvegicus [11]) was 9.5%.

Work on `O=C(Cn1ccnc1[N+](=O)[O-])NCC(F)(F)C(F)(F)F` yielded a P [12] of 5.7.
